ChEMBL document CHEMBL4382211, “Design, synthesis, and X-ray studies of potent HIV-1 protease inhibitors incorporating aminothiochromane and aminotetrahydronaphthalene carboxamide derivatives as the P2 ligands” (Eur J Med Chem, 2018)

Tests used:
[1] = system: Human immunodeficiency virus 1; assay: Antiviral activity against HIV1 NL4-3 infected in human MT4 cells after 7 days by MTT assay; format: functional, organism-based; settings: Human immunodeficiency virus 1, NL4-3, MT4, 168 h
Outline: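 MT-4 human T-lymphoid cells were exposed to HIV-1 NL4-3 (subtype B). IC50 values are the mean of at least two experiments.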

Protease = Protease (Human immunodeficiency virus 1, UniProt Q9YQ12); assay: Inhibition of HIV1 protease using fluorogenic substrate by continuous fluorometric assay
[2] = Selectivity index, ratio of CC50 for human MT4 cells to IC50 for HIV1 NL4-3; format: toxicity; settings: read-out: Ratio CC50/IC50
Outline: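 Antiviral IC50 measured in MT-4 human T-lymphoid cells exposed to HIV-1 NL4-3 (subtype B), with values the mean of at least two experiments. CC50 (cytotoxicity) determined in MT-4 cells, given in μM. Index calculated as CC50 divided by IC50.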

MT4 = assay: (§1) Cytotoxicity against human MT4 cells after 7 days by MTT assay; format: cell-based; settings: mt4, 168 h
[3] = as §1; format: cell-based; settings: MT4 cells

Protease, sequence (Q9YQ12 whole entry): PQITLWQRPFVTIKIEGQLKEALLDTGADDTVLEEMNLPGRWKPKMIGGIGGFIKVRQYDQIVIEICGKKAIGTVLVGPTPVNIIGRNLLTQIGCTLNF

Row | Structure (SMILES) | IC50 [1] | Ki (Protease) | selectivity ratio [2] | CC50 (MT4) | CC50 at 168 h [3]
1 | COc1ccc(S(=O)(=O)N(CC(C)C)C[C@@H](O)[C@H](Cc2ccccc2)NC(=O)c2ccc3c(c2)[C@H](NC(=O)OC(C)(C)C)CC[C@@H]3O)cc1 | > 1000 nM | 1.63 nM | – | – | –
2 | COc1ccc(S(=O)(=O)N(CC(C)C)C[C@@H](O)[C@H](Cc2ccccc2)NC(=O)c2ccc3c(c2)[C@H](N)CC[C@@H]3O)cc1 | > 1000 nM | 1.1 nM | – | – | –
3 | COc1ccc(S(=O)(=O)N(CC(C)C)C[C@@H](O)[C@H](Cc2ccccc2)NC(=O)c2ccc3c(c2)[C@@H](N)CCS3(=O)=O)cc1 | > 1000 nM | 15.8 nM | – | – | –
4 | COc1ccc(S(=O)(=O)N(CC(C)C)C[C@@H](O)[C@H](Cc2ccccc2)NC(=O)c2ccc3c(c2)[C@H](N)CCS3(=O)=O)cc1 | > 1000 nM | 18 nM | – | – | –
5 | COc1ccc(S(=O)(=O)N(CC(C)C)C[C@@H](O)[C@H](Cc2ccccc2)NC(=O)c2ccc3c(c2)[C@@H](NC(=O)OC(C)(C)C)CCS3)cc1 | > 1000 nM | 0.38 nM | – | – | –
6 | COc1ccc(S(=O)(=O)N(CC(C)C)C[C@@H](O)[C@H](Cc2ccccc2)NC(=O)c2ccc3c(c2)[C@@H](NC(=O)OC(C)(C)C)CC[C@H]3O)cc1 | > 1000 nM | 0.3 nM | – | – | –
7 | CC(C)(C)NC(=O)[C@@H]1C[C@@H]2CCCC[C@@H]2CN1C[C@@H](O)[C@H](Cc1ccccc1)NC(=O)[C@H](CC(N)=O)NC(=O)c1ccc2ccccc2n1 | 15 nM | – | – | – | –
8 | COc1ccc(S(=O)(=O)N(CC(C)C)C[C@@H](O)[C@H](Cc2ccccc2)NC(=O)c2ccc3c(c2)[C@@H](N)CC[C@@H]3O)cc1 | 232 nM | 0.06 nM | 151 | 35100 nM | –
9 | COc1ccc(S(=O)(=O)N(CC(C)C)C[C@@H](O)[C@H](Cc2ccccc2)NC(=O)c2ccc3c(c2)[C@@H](NC(=O)OC(C)(C)C)CC[C@@H]3O)cc1 | 254 nM | 0.14 nM | 131 | 33300 nM | –
10 | COc1ccc(S(=O)(=O)N(CC(C)C)C[C@@H](O)[C@H](Cc2ccccc2)NC(=O)c2ccc3c(c2)[C@H](NC(=O)OC(C)(C)C)CCS3)cc1 | > 1000 nM | 26.7 nM | – | – | –
11 | COc1ccc(S(=O)(=O)N(CC(C)C)C[C@@H](O)[C@H](Cc2ccccc2)NC(=O)c2ccc3c(c2)[C@H](NC(=O)OC(C)(C)C)CCS3(=O)=O)cc1 | 476 nM | 0.1 nM | > 210 | – | > 100000 nM
12 | COc1ccc(S(=O)(=O)N(CC(C)C)C[C@@H](O)[C@H](Cc2ccccc2)NC(=O)c2ccc3c(c2)[C@@H](N)CC[C@H]3O)cc1 | > 1000 nM | 17 nM | – | – | –
13 | COc1ccc(S(=O)(=O)N(CC(C)C)C[C@@H](O)[C@H](Cc2ccccc2)NC(=O)c2ccc3c(c2)[C@@H](NC(=O)OC(C)(C)C)CCS3(=O)=O)cc1 | 47 nM | 0.008 nM | > 2130 | – | > 100000 nM
